The values below come from ChEMBL document CHEMBL1764980, “Synthesis and biological evaluation of orally active prodrugs of indomethacin” (J Med Chem, 2011).

A word on the inhibition in vivo: it is the percentage by which the read-out fell short of the control. Usually logD stands for the decadic logarithm of the distribution of all forms, ionised or not, between an organic phase and buffer at a given pH. As usually defined, the solubility is the dissolved amount per volume that the medium holds. The low end stands for a poorly soluble substance, the high end for a readily soluble substance.

Series [1] deals with Rattus norvegicus. In words: Gastrointestinal toxicity in Wistar rat assessed as appearance ulcer area of <1 mm diameter at 100 mg/kg, po administered as single dose after 6 hrs by Vernier caliper. The class given is organism-based. More on the design: dose 100 mg/kg, route oral. Particulars: in vivo. The method in brief:
(§1)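 Male Wistar rats (150-200 g), n = 6 per group, fasted 18 h with water available. Single oral dose of 100 mg/kg. Killed under ether 6 h after dosing; stomach opened along the greater curvature, washed and examined. Lesion lengths measured by Vernier caliper and graded I (<1 mm), II (1-3 mm) or III (>3 mm). UI = 1×(I) + 2×(II) + 3×(III), averaged over six animals.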

The subject of series [2] is Rattus norvegicus. In words: Gastrointestinal toxicity in Wistar rat assessed as ulcerogenic index at 100 mg/kg, po administered as single dose. The class given is organism-based. More on the design: dose 100 mg/kg, route oral. The note with it: in vivo. The method in brief: as §1
Series [3] concerns Rattus norvegicus. Nature of the series: Antiinflammatory activity in Wistar rat assessed as inhibition of carrageenan-induced paw edema at 100 mg/kg, po administered 1 hr before carrageenan challenge measured after 3 hrs by plethysmograph relative to control. The class given is functional. Put shortly:
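Male Wistar rats (150-200 g). Carrageenan 1% (0.1 mL) injected subplantar into left paw under light ether anaesthesia; test compound 100 mg/kg po given 1 h before. Paw volume read by plethysmograph 3 h after carrageenan. % inhibition = (carrageenan − test)/(carrageenan − normal) × 100. Groups: normal control, carrageenan, carrageenan plus treatment.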
For orientation: The carrageenan paw model is a standard test of acute inflammation.

Series [4] can be described thus: Partition coefficient, log P of the compound in n-octanol-phosphate buffer at pH 7.4 by HPLC analysis. The class given is physicochemical. Put shortly: (§2)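 Shake-flask method at 25 °C. 1-octanol and aqueous buffer (0.2 M phosphate pH 7.4 or 0.1 M citric acid pH 3.0) pre-saturated with each other for 24 h. Compound shaken in 5 mL each phase for 60 min at 400 rpm, then centrifuged at 3500 rpm for 5 min. Both phases quantified by HPLC at 254 nm. log P = log(octanol/water concentration). Run in triplicate.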

Series [5] can be described thus: Partition coefficient, log P of the compound in 1-octanol-citric acid buffer at pH 3 by HPLC analysis. The class given is physicochemical. The method in brief: as §2
Series [6] in a line: Aqueous solubility of the compound in 0.2 M hydrochloric acid buffer at pH 1 after 4 hrs by HPLC analysis. The class given is physicochemical. Put shortly:
(§3)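 5 mg compound in 10 mL buffer, shaken at 400 rpm for 4 h at 40 °C. Then passed through a 0.20 μm membrane filter. Filtrate quantified by HPLC at 254 nm for both solubility and hydrolysis to parent. Detection limits estimated by HPLC.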

Series [7] in a line: Aqueous solubility of the compound in 0.1 M citric acid buffer at pH 3 after 4 hrs by HPLC analysis. The class given is physicochemical. The method in brief: as §3
A short description of series [8]: Aqueous solubility of the compound in 0.1 M phosphate buffer at pH 5.2 after 4 hrs by HPLC analysis. The class given is physicochemical. Put shortly: as §3
Series [9] in a line: Aqueous solubility of the compound in 0.2 M phosphate buffer at pH 7.4 after 4 hrs by HPLC analysis. The class given is physicochemical. Put shortly: as §3
Series [10] in a line: Aqueous solubility of the compound in 0.1 M boric acid buffer at pH 9 after 4 hrs by HPLC analysis. The class given is physicochemical. Put shortly: as §3
Series [11] is described as follows: Chemical stability of the compound at 0.2 M hydrochloric acid buffer assessed as hydrolysis to parent compound at pH 1 after 4 hrs by HPLC analysis. The note with it: pH 1, 4 h. The class given is physicochemical. Put shortly: as §3
Series [12] can be described thus: Chemical stability of the compound at 0.1 M citric acid buffer assessed as hydrolysis to parent compound at pH 3 after 4 hrs by HPLC analysis. The class given is physicochemical. The note with it: pH 3, 4 h. Put shortly:
as §3

Series [13] is described as follows: Chemical stability of the compound at 0.1 M phosphate buffer assessed as hydrolysis to parent compound at pH 5.2 after 4 hrs by HPLC analysis. The class given is physicochemical. Particulars: pH 5.2, 4 h. The method in brief: as §3
The nature of series [14]: Chemical stability of the compound at 0.2 M phosphate buffer assessed as hydrolysis to parent compound at pH 7.4 after 4 hrs by HPLC analysis. The class given is physicochemical. The note with it: pH 7.4, 4 h. The method in brief: as §3
Series [15] is described as follows: Chemical stability of the compound at 0.1 M boric acid buffer assessed as hydrolysis to parent compound at pH 9 after 4 hrs by HPLC analysis. The class given is physicochemical. The note with it: pH 9, 4 h. Put shortly: as §3
A short description of series [16]: Metabolic stability in rat liver microsomes assessed as compound remaining at 5 mM after 30 mins by HPLC analysis. The class given is ADME, Microsome. The note with it: read-out: Stability. A general note: Liver microsomes are vesicles of endoplasmic reticulum, rich in cytochrome P450 enzymes.
The nature of series [17]: Metabolic stability in rat liver microsomes assessed as compound remaining at 5 mM after 60 mins by HPLC analysis. The note with it: read-out: Stability. The class given is ADME, Microsome.
Series [18] can be described thus: Metabolic stability in rat plasma assessed as compound remaining at 5 mM after 60 mins by HPLC analysis. The class given is ADME, cell-free. Particulars: read-out: Stability.
Series [19] relates to Rattus norvegicus. Nature of the series: Gastrointestinal toxicity in Wistar rat assessed as appearance ulcer area of 1 to 3 mm diameter at 100 mg/kg, po administered as single dose after 6 hrs by Vernier caliper. The class given is organism-based. More on the design: dose 100 mg/kg, route oral. Particulars: in vivo. Put shortly: as §1
For series [20], the system named is Rattus norvegicus. Nature of the series: Gastrointestinal toxicity in Wistar rat assessed as appearance ulcer area of >3 mm diameter at 100 mg/kg, po administered as single dose after 6 hrs by Vernier caliper. More on the design: dose 100 mg/kg, route oral. The class given is organism-based. Particulars: in vivo. Put shortly: as §1

`COc1ccc2c(c1)c(CC(=O)OCOC(=O)C(C)(C)C)c(C)n2C(=O)c1ccc(Cl)cc1`: in the series on Rattus norvegicus [1], the Activity amounted to 100%. Further, in the series on Rattus norvegicus [2], the UI was 19. Moreover, in the series with Rattus norvegicus [3], the inhibition in vivo at 100 mg/kg was 48.4%. In addition, the log distribution coefficient (logD) in [4] amounted to 4.7; in series [5], 4.6. Besides, the solubility at 4 h in series [6], in series [7], in series [8], in [9] and in series [10] was less than 0.084 µg/mL in each case. The Stability in series [11] was determined as 0.021 µg/mL; in [12] it was 0.0075 µg/mL; in series [13] it was 0.1525 µg/mL; in series [14], 0.294 µg/mL; in series [15], 2.187 µg/mL. Also, the remaining at 0.5 h in [16] was found to be 0%. Moreover, the remaining at 1 h in [17] and in series [18] was 0% in each case.

For the compound `COc1ccc2c(c1)c(CC(=O)OCOC(=O)OC(C)C)c(C)n2C(=O)c1ccc(Cl)cc1`, the Activity in the series with Rattus norvegicus [1] is recorded as 86.3%; in the series on Rattus norvegicus [19], 5.9%; with Rattus norvegicus [20], 7.8%. The UI with Rattus norvegicus [2] came to 62. Moreover, the inhibition in vivo at 100 mg/kg in the series on Rattus norvegicus [3] is 45.2%. Also, the logD in series [4] was 5; in series [5] it was 5.1. The solubility at 4 h in series [6], in series [7], in series [8], in series [9] and in [10] was less than 0.119 µg/mL throughout. In addition, the Stability in series [11] stood at 0.01 µg/mL; in [12], 0.00539 µg/mL; in [13], 0.01379 µg/mL; in [14], 0.01332 µg/mL; in series [15] it was 0.2461 µg/mL.

Take `COc1ccc2c(c1)c(CC(=O)OCCOC(C)=O)c(C)n2C(=O)c1ccc(Cl)cc1`: the UI in the series on Rattus norvegicus [2] is listed as 0. Also, in the series on Rattus norvegicus [3], the inhibition in vivo at 100 mg/kg came to 44.4%. Besides, the log distribution coefficient (logD) in series [4] was determined as 3.5; in [5], 4.2. For the same compound, the solubility at 4 h in series [6], in series [7], in [8], in series [9] and in series [10] was less than 0.111 µg/mL throughout. The Stability in series [11] was determined as 0.0103 µg/mL; in series [12], 0.0092 µg/mL; in series [13], 0.0197 µg/mL; in series [14], 0.0093 µg/mL; in [15], 0.369 µg/mL. Further, the remaining at 0.5 h in series [16] was 1.14%. The remaining at 1 h in series [17] and in series [18] was 0% throughout.

For the compound `COc1ccc2c(c1)c(CC(=O)OCc1oc(=O)oc1C)c(C)n2C(=O)c1ccc(Cl)cc1`, the UI in the series on Rattus norvegicus [2] was 0. Further, the inhibition in vivo at 100 mg/kg in the series on Rattus norvegicus [3] is 12.1%. Besides, the logD in series [4] is 2.9; in series [5], 4.5. Moreover, the solubility at 4 h in series [6], in series [7], in [8], in series [9] and in series [10] was less than 0.0638 µg/mL in each case. Besides, the Stability in series [11] is 0.0191 µg/mL; in series [12], 0.0134 µg/mL; in [13], 0.0244 µg/mL; in series [14], 0.0101 µg/mL; in series [15] it was 0.5106 µg/mL.

Take `COc1ccc2c(c1)c(CC(=O)O)c(C)n2C(=O)c1ccc(Cl)cc1` [INDOMETHACIN]: the values for the Activity in the series on Rattus norvegicus [1], in the series on Rattus norvegicus [19] and in the series on Rattus norvegicus [20] were 90.2%, 4.9% and 4.9%, respectively. In addition, the UI in the series on Rattus norvegicus [2] amounted to 47. In addition, in the series with Rattus norvegicus [3], the inhibition in vivo at 100 mg/kg was 48.4%. In series [5], this compound had a logD of 4.2. In addition, the remaining at 0.5 h in [16] is 90.3%. Further, the remaining at 1 h in [17] was determined as 80.2%; in [18], 97.1%.
